Laboratory results reported in ChEMBL document CHEMBL3351374, “Semisynthetic teicoplanin derivatives as new influenza virus binding inhibitors: synthesis and antiviral studies” (Bioorg Med Chem Lett, 2014).
Values after ≈ are worked out from the molar mass of the structure shown.

Columns and labels:
Influenza A virus [1] = assay: Antiviral activity against Influenza A virus A/Virginia/ATCC3/2009 infected in MDCK cells assessed as reduction in host cell viability after 72 hrs by MTS assay; type: functional, organism-based; conditions: A/Virginia/ATCC3/2009, MDCK
Influenza A virus [2] = assay: Antiviral activity against Influenza A virus (A/PR/8/34(H1N1)) infected in MDCK cells assessed as virus-induced cytopathic effect after 72 hrs by microscopy; type: functional, organism-based; conditions: A/Puerto Rico/8/1934(H1N1)
[3] = Cytotoxicity against MDCK cells assessed as change in cell morphology after 72 hrs by microscopy; type: cell-based, Canis lupus familiaris; conditions: dog
In short: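 Uninfected MDCK cells exposed to compound. MCC is the minimal concentration causing minimal alterations in cell morphology, assessed by microscopy.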

Influenza B virus [4] = assay: Antiviral activity against Influenza B virus (B/HK/05/1972) infected in MDCK cells assessed as virus-induced cytopathic effect after 72 hrs by microscopy; type: functional, cell-based; conditions: B/Hong Kong/05/1972, MDCK
Influenza A virus [5] = assay: Antiviral activity against Influenza A virus (A/PR/8/34(H1N1)) infected in MDCK cells assessed as reduction in host cell viability after 72 hrs by MTS assay; type: functional, organism-based; conditions: A/Puerto Rico/8/1934(H1N1)
[6] = Cytotoxicity against MDCK cells assessed as reduction in cell viability after 72 hrs by MTS assay; type: cell-based, Canis lupus familiaris; conditions: dog
Influenza B virus [7] = assay: Antiviral activity against Influenza B virus (B/HK/05/1972) infected in MDCK cells assessed as reduction in host cell viability after 72 hrs by MTS assay; type: functional, cell-based; conditions: B/Hong Kong/05/1972, MDCK
[8] = Antiviral activity against Influenza A virus (A/HK/7/1987(H3N2)) infected in MDCK cells assessed as virus-induced cytopathic effect after 72 hrs by microscopy; type: functional, cell-based, Influenza A virus (A/Hong Kong/7/1987(H3N2))
Influenza A virus [9] = assay: Antiviral activity against Influenza A virus A/Virginia/ATCC3/2009 infected in MDCK cells assessed as virus-induced cytopathic effect after 72 hrs by microscopy; type: functional, organism-based; conditions: A/Virginia/ATCC3/2009, MDCK
[10] = Antiviral activity against Influenza A virus (A/HK/7/1987(H3N2)) infected in MDCK cells assessed as reduction in host cell viability after 72 hrs by MTS assay; type: functional, cell-based, Influenza A virus (A/Hong Kong/7/1987(H3N2))
[11] = Retention time of the compound by HPLC method; type: physicochemical
[12] = Selectivity ratio of CC50 for MDCK cells assessed as reduction in cell viability after 72 hrs by MTS assay to EC50 for Influenza A virus A/Virginia/ATCC3/2009 infected in MDCK cells; type: cell-based; conditions: dog, read-out: Ratio CC50/EC50
[13] = Cytotoxicity against chicken RBC assessed as minimum concentration required for hemagglutination by microscopy; type: cell-based, Gallus gallus; conditions: erythrocyte
In short: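 Chicken red blood cells incubated with compound without virus. The value is the minimal concentration causing hemagglutination.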

[14] = Inhbition of Influenza A virus (A/X-31(H3N2) hemagglutinin binding to 2 hrs compound pre-incubated MDCK cells assessed as reduction in viral RNA measured after 1 hr by RT-qPCR analysis; type: cell-based
In short: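 Influenza virus binding to MDCK host cells measured with compound at 50, 10, 2 and 0.4 µM.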

[15] = Selectivity ratio of MCC for MDCK cells assessed as change in cell morphology after 72 hrs by microscopy to EC50 for Influenza A virus A/Virginia/ATCC3/2009 infected in MDCK cells; type: cell-based; conditions: dog
[16] = system: Staphylococcus epidermidis; assay: Antibacterial activity against biofilm forming Staphylococcus epidermidis harboring mecA gene by broth microdilution method; type: functional
Bacillus spizizenii = assay: Antibacterial activity against Bacillus subtilis ATCC 6633 by broth microdilution method; type: functional
[17] = system: Staphylococcus epidermidis; assay: Antibacterial activity against biofilm forming Staphylococcus epidermidis ATCC 35984 by broth microdilution method; type: functional
Enterococcus faecalis [18] = assay: Antibacterial activity against Enterococcus faecalis ATCC 29212 by broth microdilution method; type: functional
Enterococcus faecalis [19] = assay: Antibacterial activity against vanA gene-positive Enterococcus faecalis 15376 by broth microdilution method; type: functional
Staphylococcus aureus [20] = assay: Antibacterial activity against methicillin-sensitive Staphylococcus aureus ATCC 29213 by broth microdilution method; type: functional
Staphylococcus aureus [21] = assay: Antibacterial activity against methicillin-resistant Staphylococcus aureus ATCC 33591 by broth microdilution method; type: functional
Enterococcus faecalis [22] = assay: Antibacterial activity against vanA gene-positive Enterococcus faecalis ATCC 51299 by broth microdilution method; type: functional
Influenza A virus [23] = assay: Antiviral activity against Influenza A virus infected in chicken RBC assessed as minimum concentration required for inhibition of 4 hemagglutinating units of virus-induced hemagglutination after 1 hr by microscopy; type: functional
In short: (§1)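 Chicken red blood cells incubated with virus at 1, 2 or 4 HA-U plus compound. The value is the minimal concentration causing inhibition of hemagglutination.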

Influenza A virus [24] = assay: Antiviral activity against Influenza A virus infected in chicken RBC assessed as minimum concentration required for inhibition of 2 hemagglutinating units of virus-induced hemagglutination after 1 hr by microscopy; type: functional; in short: as §1
Influenza A virus [25] = assay: Antiviral activity against Influenza A virus infected in chicken RBC assessed as minimum concentration required for inhibition of 1 hemagglutinating unit of virus-induced hemagglutination after 1 hr by microscopy; type: functional; in short: as §1

Row | Compound | EC50 (Influenza A virus [1]) | EC50 (Influenza A virus [2]) | MCC at 72 h [3] | EC50 (Influenza B virus [4]) | EC50 (Influenza A virus [5]) | CC50 at 72 h [6] | EC50 (Influenza B virus [7]) | EC50 [8] | EC50 (Influenza A virus [9]) | EC50 [10] | Retention_time [11] | MIC [16] | MIC (Bacillus spizizenii) | MIC [17] | MIC (Enterococcus faecalis [18]) | MIC (Enterococcus faecalis [19]) | MIC (Staphylococcus aureus [20]) | MIC (Staphylococcus aureus [21]) | MIC (Enterococcus faecalis [22]) | other results
1 | CC(N)C12CC3CC(CC(C3)C1)C2 (stereo unspecified) [RIMANTADINE] | > 500 µM | 4.6 µM | ≥ 500 µM | > 500 µM | 5.3 µM | > 500 µM | > 500 µM | 0.051 µM | > 500 µM | 0.046 µM | – | – | – | – | – | – | – | – | – | –
2 | C.CCCCCCCCO[C@H]1[C@@H](OC)O[C@H](COCCOCCOCCOCCOCc2cn([C@H]3C(=O)N[C@@H]4Cc5ccc(c(Cl)c5)Oc5cc6cc(c5O)Oc5ccc(cc5Cl)[C@@H](O[C@@H]5O[C@H](CO)[C@@H](O)[C@H](O)[C@H]5NC(C)=O)[C@@H]5NC(=O)[C@H](NC(=O)[C@@H]6NC(=O)[C@@H](NC4=O)c4cc(O)cc(c4)Oc4cc3ccc4O)c3ccc(O)c(c3)-c3c(O)cc(O)cc3[C@@H](C(=O)O)NC5=O)nn2)[C@@H](O)[C@@H]1OCCCCCCCC [listing 1 of 2 here] | 1.3 µM | > 100 µM | ≥ 4 µM | > 100 µM | > 100 µM | 12 µM | > 100 µM | 2.3 µM | 1.8 µM | 2.2 µM | 8.17 min | – | – | – | – | – | – | – | – | selectivity ratio at 72 h [12]: 4; Activity [13]: 50 µM; IC50 [14]: 7 µM; selectivity ratio at 72 h [15]: 4
3 | COc1ccc(CO[C@H]2[C@H](OC)[C@@H](OC)[C@@H](OC)O[C@@H]2COCCOCCOCCOCCOCc2cn([C@H]3C(=O)N[C@@H]4Cc5ccc(c(Cl)c5)Oc5cc6cc(c5O)Oc5ccc(cc5Cl)[C@@H](O[C@@H]5O[C@H](CO)[C@@H](O)[C@H](O)[C@H]5NC(C)=O)[C@@H]5NC(=O)[C@H](NC(=O)[C@@H]6NC(=O)[C@@H](NC4=O)c4cc(O)cc(c4)Oc4cc3ccc4O)c3ccc(O)c(c3)-c3c(O)cc(O)cc3[C@@H](C(=O)O)NC5=O)nn2)cc1 [listing 1 of 2 here] | – | – | – | – | – | – | – | – | – | – | – | 32 µg/mL (≈ 16.1 µM) | 16 µg/mL (≈ 8.06 µM) | 16 µg/mL (≈ 8.06 µM) | 32 µg/mL (≈ 16.1 µM) | 32 µg/mL (≈ 16.1 µM) | 16 µg/mL (≈ 8.06 µM) | 32 µg/mL (≈ 16.1 µM) | 32 µg/mL (≈ 16.1 µM) | –
4 | CCCCCCCCO[C@@H]1[C@@H](OCCCCCCCC)[C@@H](OC)O[C@H](COCCOCCOCCOCCOCc2cn([C@H]3C(=O)N[C@@H]4Cc5ccc(c(Cl)c5)Oc5cc6cc(c5O)Oc5ccc(cc5Cl)[C@@H](O[C@@H]5O[C@H](CO)[C@@H](O)[C@H](O)[C@H]5NC(C)=O)[C@@H]5NC(=O)[C@H](NC(=O)[C@@H]6NC(=O)[C@@H](NC4=O)c4cc(O)cc(c4)Oc4cc3ccc4O)c3ccc(O)c(c3)-c3c(O)cc(O)cc3[C@@H](C(=O)O)NC5=O)nn2)[C@H]1OCc1ccc(OC)cc1 [listing 1 of 2 here] | < 0.8 µM | 0.8 µM | 20 µM | > 100 µM | 1.2 µM | 11 µM | 1.5 µM | 1.8 µM | 1.4 µM | 1.2 µM | 8.16 min | – | – | – | – | – | – | – | – | selectivity ratio at 72 h [12]: 4; Activity [13]: 50 µM; IC50 [14]: 4.7 µM; selectivity ratio at 72 h [15]: 4
5 | COc1ccc(CO[C@H]2[C@H](OC)[C@@H](OC)[C@@H](OC)O[C@@H]2COCCOCCOCCOCCOCc2cn([C@H]3C(=O)N[C@@H]4Cc5ccc(c(Cl)c5)Oc5cc6cc(c5O)Oc5ccc(cc5Cl)[C@@H](O[C@@H]5O[C@H](CO)[C@@H](O)[C@H](O)[C@H]5NC(C)=O)[C@@H]5NC(=O)[C@H](NC(=O)[C@@H]6NC(=O)[C@@H](NC4=O)c4cc(O)cc(c4)Oc4cc3ccc4O)c3ccc(O)c(c3)-c3c(O)cc(O)cc3[C@@H](C(=O)O)NC5=O)nn2)cc1 [listing 2 of 2 here] | > 100 µM | > 100 µM | ≥ 20 µM | > 100 µM | > 100 µM | 47 µM | > 100 µM | > 100 µM | > 100 µM | > 100 µM | 5.73 min | – | – | – | – | – | – | – | – | –
6 | NC12CC3CC(CC(C3)C1)C2 [AMANTADINE] | > 500 µM | – | > 500 µM | > 500 µM | 111 µM | > 500 µM | > 500 µM | 0.45 µM | > 500 µM | 0.5 µM | – | – | – | – | – | – | – | – | – | –
7 | C.CCCCCCCCO[C@H]1[C@@H](OC)O[C@H](COCCOCCOCCOCCOCc2cn([C@H]3C(=O)N[C@@H]4Cc5ccc(c(Cl)c5)Oc5cc6cc(c5O)Oc5ccc(cc5Cl)[C@@H](O[C@@H]5O[C@H](CO)[C@@H](O)[C@H](O)[C@H]5NC(C)=O)[C@@H]5NC(=O)[C@H](NC(=O)[C@@H]6NC(=O)[C@@H](NC4=O)c4cc(O)cc(c4)Oc4cc3ccc4O)c3ccc(O)c(c3)-c3c(O)cc(O)cc3[C@@H](C(=O)O)NC5=O)nn2)[C@@H](O)[C@@H]1OCCCCCCCC [listing 2 of 2 here] | – | – | – | – | – | – | – | – | – | – | – | 256 µg/mL | 4 µg/mL | 8 µg/mL | 2 µg/mL | 8 µg/mL | 16 µg/mL | 8 µg/mL | 4 µg/mL | Activity (Influenza A virus [23]): 3.1 µM; Activity (Influenza A virus [24]): 0.78 µM; Activity (Influenza A virus [25]): 0.39 µM
8 | CC(=O)N[C@H]1[C@H]([C@H](O)[C@H](O)CO)OC(C(=O)O)=C[C@@H]1NC(=N)N [ZANAMIVIR] | 20 µM | 0.47 µM | > 100 µM | 12 µM | 0.5 µM | > 100 µM | 9.4 µM | 8.9 µM | 45 µM | 9 µM | – | – | – | – | – | – | – | – | – | –
9 | CCCCCCCCO[C@@H]1[C@@H](OCCCCCCCC)[C@@H](OC)O[C@H](COCCOCCOCCOCCOCc2cn([C@H]3C(=O)N[C@@H]4Cc5ccc(c(Cl)c5)Oc5cc6cc(c5O)Oc5ccc(cc5Cl)[C@@H](O[C@@H]5O[C@H](CO)[C@@H](O)[C@H](O)[C@H]5NC(C)=O)[C@@H]5NC(=O)[C@H](NC(=O)[C@@H]6NC(=O)[C@@H](NC4=O)c4cc(O)cc(c4)Oc4cc3ccc4O)c3ccc(O)c(c3)-c3c(O)cc(O)cc3[C@@H](C(=O)O)NC5=O)nn2)[C@H]1OCc1ccc(OC)cc1 [listing 2 of 2 here] | – | – | – | – | – | – | – | – | – | – | – | 256 µg/mL (≈ 117 µM) | 256 µg/mL (≈ 117 µM) | 16 µg/mL (≈ 7.34 µM) | 32 µg/mL (≈ 14.7 µM) | 128 µg/mL (≈ 58.7 µM) | 128 µg/mL (≈ 58.7 µM) | 64 µg/mL (≈ 29.3 µM) | 256 µg/mL (≈ 117 µM) | Activity (Influenza A virus [23]): 12 µM; Activity (Influenza A virus [24]): 6.3 µM; Activity (Influenza A virus [25]): 0.78 µM
10 | NC(=O)c1ncn([C@@H]2O[C@H](CO)[C@@H](O)[C@H]2O)n1 [RIBAVIRIN] | – | – | ≥ 20 µM | – | 21 µM | > 100 µM | 8.2 µM | 6.8 µM | – | 7.3 µM | – | – | – | – | – | – | – | – | – | –
